Data on five molecules can be found in ChEMBL document CHEMBL1152919, “Chloro-oxime derivatives as novel small molecule chaperone amplifiers” (Bioorg Med Chem Lett, 2009).

The target of data set [1] is T1, Heat shock factor protein 1 (Homo sapiens, UniProt Q00613).
T1 sequence (Q00613 whole entry): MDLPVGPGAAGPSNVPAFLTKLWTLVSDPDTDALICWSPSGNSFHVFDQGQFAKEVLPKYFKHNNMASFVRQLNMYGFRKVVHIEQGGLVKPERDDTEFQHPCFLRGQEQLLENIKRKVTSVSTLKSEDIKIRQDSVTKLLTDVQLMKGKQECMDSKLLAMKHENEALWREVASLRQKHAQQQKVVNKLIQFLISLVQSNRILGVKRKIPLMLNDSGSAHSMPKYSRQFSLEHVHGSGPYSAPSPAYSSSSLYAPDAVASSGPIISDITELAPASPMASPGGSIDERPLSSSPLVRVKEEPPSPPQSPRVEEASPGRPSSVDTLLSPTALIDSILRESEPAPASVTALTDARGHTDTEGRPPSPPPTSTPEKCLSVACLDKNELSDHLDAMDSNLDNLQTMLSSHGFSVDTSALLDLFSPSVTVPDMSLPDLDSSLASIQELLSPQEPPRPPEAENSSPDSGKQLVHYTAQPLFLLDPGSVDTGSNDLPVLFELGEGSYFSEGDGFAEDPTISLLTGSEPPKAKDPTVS
The data set is described as follows: Transcriptional activation of HSF1 in heat shock stress-induced human HeLa cells assessed as granule formation at 80 uM treated 1 hr before heat shock challenge measured after 2 hrs by immunocytochemical staining. It is filed as cell-based.

Data set [2] in a line: Cytotoxicity against human HeLa cells by MTS assay. It is filed as cell-based. A general note: Tetrazolium assays rely on reduction of a dye to a coloured formazan, in cell work by metabolically active cells.
The target in data set [3] is T2, Heat shock factor protein 1 (Homo sapiens) (UniProt Q00613).
T2 sequence (whole entry): T1 sequence (Q00613 whole entry)
Description: Transcriptional activation of HSF1 in human HeLa cells assessed as granule formation treated for 3 hrs at 37 degC without heat shock by immunocytochemical staining.

The nature of data set [4]: Cytotoxicity against human SK-N-SH cells by MTS assay. The format is cell-based. An outline of the steps:
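SK-N-SH cells, 14,000/well, seeded in DMEM with 10% FBS 18 h before compound (1:200 dilution; final 0.3–80 µM). MTS read-out; % inhibition = (MTS DMSO − MTS compound)/MTS DMSO ×100; CC50 by nonlinear regression; average SD across runs 14%.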

For data set [5], the target named is T2, Heat shock factor protein 1 (Homo sapiens). Description: Transcriptional activation of HSF1 in heat shock stress-induced human HeLa cells assessed as granule formation treated 1 hr before heat shock challenge measured after 2 hrs by immunocytochemical staining. The format is cell-based. An outline of the steps: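 HeLa cells given compound 1 h, then heat shock at 41 °C for 2 h without recovery; HSF1 immunocytochemical staining, quantified by high-content imaging. Range 0.3–80 µM, twofold dilution, 200-fold overall.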

The subject of data set [6] is SK-N-SH. Description: Cytoprotective activity against 26S proteasome inhibitor MG132-induced stress in human SK-N-SH cells assessed as cell viability treated 1 hr before MG132 challenge measured after 24 hrs. The format is functional, cell-based. Particulars: Homo sapiens, SK-N-SH; read-out: EC50. Summed up:
(§1)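 SK-N-SH cells, 12,500/well, exposed to compound 1 h ahead of MG-132 (5 µM final), then 24 h. Viability by ATPlite-1step luminescence; increased ATP% = (RLU compound − RLU DMSO)/RLU DMSO ×100, with DMSO as negative control. Tested 0.3–80 µM in twofold steps; EC50 from nonlinear regression curve fit; max cytoprotection >60% scored active.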

Data set [7] relates to HeLa. Description: Cytotoxicity against human HeLa cells at 80 uM by MTS assay. It is filed as cell-based.
Data set [8] concerns HeLa. The data set is described as follows: Stimulation of human HeLa cells proliferation upto 20 uM by Click-iT assay. The format is functional, cell-based. Summed up:
(§2)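 Click-iT cell proliferation assay, run on HeLa and SK-N-SH cells across 0–20 µM compound.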

In a further data set the test system is PC-12. The data set is described as follows: Cytoprotective activity against tunicamycin-induced endoplasmic reticulum stress in rat PC12 cells assessed as viability after 43 hrs relative to control. The format is functional. Summed up:
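PC12 cells, 5000/well, differentiated with NGF (50 ng/ml final) for 5–7 days until neurites appear. Compound (1:20 dilution) given together with tunicamycin (750 ng/mL final) for 43 h at 37 °C. Viability by ATPlite; ATP increase expressed against the DMSO plus tunicamycin control.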

In data set [9] the test system is SK-N-SH. Description: Cytoprotective activity against MG132-induced stress in human SK-N-SH cells assessed as survivality treated 1 hr before MG132 challenge measured after 24 hrs relative to control. The format is functional. Summed up: as §1
The subject of data set [10] is HeLa. The data set is described as follows: Increase in HSP70 expression in heat shock stress-induced human HeLa cells assessed as granule formation after 2 hrs of recovery time by immunocytochemical staining. It is filed as functional, cell-based. An outline of the steps: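 HeLa cells heat-shocked at 41 °C; HSP70 immunocytochemical staining 2 h after heat shock; automated image acquisition, quantifying HSP70 granule count and total granule area.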

Data set [11] has as its system SK-N-SH. The data set is described as follows: Decrease in human SK-N-SH cells proliferation upto 20 uM by Click-iT assay. The format is functional, cell-based. Summed up: as §2

Values joined by “and” are separate entries in the source; they are usually repeats but may differ in a detail not shown here. Identical values can stand only once. Active and inactive are the calls of the source. The rule behind the calls is not given here. Bounds are passed on as bounds.

What is called CC50 is the concentration giving 50% cytotoxicity. For orientation: EC50 means the concentration giving half of the maximal effect. As for `O=C(NCC(O)CO/N=C(\Cl)c1nc2ccccc2o1)N1CCCCC1` (configuration not stated), the Activity in data set [1] was determined as 28%. Further, the CC50 was found to be 46.9 µM in data set [2] and 59.6 µM in data set [4]. In addition, the result in [3] and in data set [5] was inactive. In the data set with SK-N-SH [6], the EC50 was 43.6 µM.

One may read the Inhibition as the drop in the measured response relative to a control, in per cent. In the case of `OC(CO/N=C(\Cl)c1nc2ccccc2o1)CN1CCC(F)CC1` (configuration not stated), the Activity in data set [1] stood at 63%. The molecule further gave an Inhibition in the data set on HeLa [7] of 35%. Further, in data set [3], the outcome was inactive. For the same molecule, it took 52.6 µM to reach half-maximal cytotoxicity in data set [4] (CC50). Besides, in the data set with SK-N-SH [6], the EC50 was determined as 18.8 µM.

Consider `OC(CO/N=C(\Cl)c1nc2ccccc2o1)CN1CCCCC1` (configuration not stated), for which the CC50 came out at 41.7 µM in [2] and 26 µM in data set [4]. Moreover, in the data set with HeLa [8], the outcome was inactive. The Activity is above 200% with PC-12, 90.6% in the data set with SK-N-SH [9], 58% in data set [5] and 51% in the data set on HeLa [10]. Also, the half-maximal effective concentration (EC50) was found to be 15.7 µM in the data set on SK-N-SH [6] and 32.9 µM in the data set with HeLa [10] (Homo sapiens, HeLa, 2 h). The result with SK-N-SH [11] was Active.

With `CC(C)N(CC(O)CO/N=C(\Cl)c1nc2ccccc2o1)C(C)C` (configuration not stated), the cytotoxic concentration (CC50) in [2] came to 45 µM; in [4] it was 30.8 µM. Also, the Activity in the data set with PC-12 was >150% and 300%. Also, the outcome in [3] was inactive. For the same molecule, the EC50 in the data set on SK-N-SH [6] turned out to be 14.7 µM.

Regarding `CCCN(CC(O)CO/N=C(\Cl)c1nc2ccccc2o1)C(C)C` (configuration not stated), the figures for the CC50 in data set [2] and in data set [4] were 57.6 µM and 50.4 µM, respectively. The outcome (in the data set on HeLa [8]; in data set [3]) was inactive. For the same molecule, the 50% effective concentration (EC50) with SK-N-SH [6] is 8.9 µM. Besides, in the data set with SK-N-SH [11], the result was Active.
